Results on 8 molecules are retold here after ChEMBL document CHEMBL1155808, “Antitumor activity of bis-indole derivatives” (J Med Chem, 2008).

Calls of active or inactive are those of the source. No cut-off for these calls is given here. Where a SMILES comes first, the peptide text is derived from it. The star is where a group is joined. Cbz = O=C(OCc1ccccc1)*

A short description of assay [1]: Cytotoxicity against human melanoma cells. Type of assay: functional. Particulars: Melanoma cell; for CC50: read-out: pLC50 (the source's name) (converted); for TGI: read-out: pTGI (converted).
The nature of assay [2]: Cytotoxicity against human Non-small cell lung carcinoma cells. It counts as functional. Particulars: for TGI: read-out: pTGI (converted). The essentials:
(§1)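 NCI 60-cell-line human tumour screen, with subpanels for leukemia, melanoma, lung, colon, kidney, ovary, breast, prostate and CNS. Compounds were dissolved in DMSO and tested at five ten-fold dilutions, highest 10^-4 M (10^-3 M for some). Endpoints were GI50, TGI and LC50, reported as negative log molar. Some compounds were assayed once, others two or three times.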

Assay [3] can be described thus: Cytotoxicity against human ovarian cancer cells. Type of assay: functional. Particulars: Cancer cell lines; for TGI: read-out: pTGI (converted).
Assay [4] in a line: Cytotoxicity against human leukemia cells. It counts as functional. The following applies: Leukemia cell; for CC50: read-out: pLC50 (the source's name) (converted); for TGI: read-out: pTGI (converted). Summed up:
as §1

Assay [5] in a line: Cytotoxicity against human central nervous system cancer cells. It counts as functional. Particulars: Cancer cell lines; for CC50: read-out: pLC50 (the source's name) (converted); for TGI: read-out: pTGI (converted). The essentials:
as §1

Assay [6] is described as follows: Inhibition of plasma membrane electron transport pathway in human HL60 cells by WST1 reduction assay. The following applies: HL-60. Type of assay: cell-based. The essentials:
(§2)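 Cells at 10^5 per well in 0.1 ml pretreated 30 min with compound in DMSO (<0.1% final), then WST-1/mPMS added (final 500 µM and 20 µM); WST-1 reduction followed in real time at 450 nm; averages ± S.E.M. of four independent experiments.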
(Tetrazolium dyes change colour on reduction, which living cells bring about.)

For the next assay, the system named is B1647. The assay is described as follows: Antiproliferative activity against human B1647 cells after 48 hrs by MTT assay. Type of assay: functional, cell-based.
Assay [7] is described as follows: Inhibition of plasma membrane electron transport pathway in human HL60 cells at 200 uM by WST1 reduction assay. The following applies: HL-60. It counts as cell-based.
Assay [8] can be described thus: Inhibition of plasma membrane electron transport pathway in mitochondrial gene-knockout human HL60p'0 cells by WST1 reduction assay. Summed up:
as §2

Another assay has as its system HEL. Description: Antiproliferative activity against human HEL cells after 48 hrs by MTT assay. Type of assay: functional, cell-based.
Another assay has as its system Mo7e. The assay is described as follows: Antiproliferative activity against human Mo7e cells after 48 hrs by MTT assay. It counts as functional, cell-based.
Assay [9] is described as follows: Cytotoxicity against human renal cancer cells. Type of assay: functional. The following applies: Cancer cell lines; for CC50: read-out: pLC50 (the source's name) (converted); for TGI: read-out: pTGI (converted). The essentials:
as §1

A short description of assay [10]: Cytotoxicity against human breast cancer cells. Type of assay: functional. The following applies: Cancer cell lines; for TGI: read-out: pTGI (converted). The essentials: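 MTT cytotoxicity assay in breast cancer cell lines; proliferation expressed as percent growth inhibition relative to vehicle-treated control cells; IC50 reported.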
The nature of assay [11]: Cytotoxicity against human colon cancer cells. It counts as functional. The following applies: Cancer cell lines; for TGI: read-out: pTGI (converted). The essentials: as §1
A short description of assay [12]: Cytotoxicity against human mitochondrial gene-knockout human HL60p'0 cells after 48 hrs by MTT assay. It counts as functional, cell-based.
In the next assay the test system is HL-60. Description: Cytotoxicity against human HL60 cells after 48 hrs by MTT assay. Type of assay: functional, cell-based. The following applies: HL-60, 48 h.
The nature of assay [13]: Cytotoxicity against human prostate cancer cells. It counts as functional. Particulars: Cancer cell lines; for TGI: read-out: pTGI (converted). The essentials:
as §1

Assay [14] has as its system MCF7. The assay is described as follows: Inhibition of proteasome in human MCF7 cells assessed as increase in stability of BCA2 protein at 10 umol/L in presence of cyclohexamide after 16 hrs by Western blot. Summed up: (§3)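 MCF7 cells, 1×10^6 seeded per well, grown overnight; cycloheximide 100 μmol/L added alone or with MG-132 (10 μmol/L) or compound, total 8 and 16 h; lysates Western blotted with anti-BCA2, anti-C-erbB2 and β-actin antibodies; BCA2 and C-erbB2 levels expressed relative to β-actin by densitometry.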

For assay [15], the system named is MCF7. The assay is described as follows: Inhibition of proteasome in human MCF7 cells assessed as effect on stability of BCA2 protein at 10 umol/L in presence of cyclohexamide after 8 hrs by Western blot. The essentials:
as §3
For orientation: A western blot detects proteins with antibodies after separation by electrophoresis.

Assay [16] deals with MCF7. The assay is described as follows: Inhibition of proteasome in human MCF7 cells assessed as effect on stability of BCA2 protein at 1 umol/L in presence of cyclohexamide after 8 hrs by Western blot. Summed up: as §3
Assay [17] relates to MCF7. Description: Cytotoxicity against human MCF7 cells. It counts as functional, cell-based.
The next assay deals with MDA-MB-231. Description: Cytotoxicity against human MDA-MB-231 cells. Type of assay: functional, cell-based.
Assay [18] can be described thus: Inhibition of plasma membrane electron transport pathway in human B1647 cells by WST1 reduction assay. It counts as cell-based. Summed up:
as §2

A short description of assay [19]: Inhibition of plasma membrane electron transport pathway in human HEL cells by WST1 reduction assay. Type of assay: cell-based. Summed up:
as §2

Assay [20] is described as follows: Inhibition of plasma membrane electron transport pathway in human Mo7e cells by WST1 reduction assay. It counts as cell-based. The essentials: as §2
Where [21] appears, read: read-out: pLC50 (the source's name) (converted).

`CC(=O)n1c(=O)/c(=C/c2c[nH]c3ccccc23)n(C(C)=O)c(=O)/c1=C/c1c[nH]c2ccccc12`: the concentration for 50% growth inhibition (GI50) (in general, the concentration giving 50% growth inhibition) is 87.1 µM in assay [1]; 85.1 µM in assay [2]; 79.4 µM in [3]; 93.3 µM in assay [4]; 75.9 µM in assay [5]; 29.5 µM in assay [9]. Halving of growth in [10] (GI50) required 66.1 µM. For the same molecule, the 50% inhibitory concentration (IC50) in assay [6] and in assay [8] was greater than 117 µM each time. Further, the result in the assay with B1647, in the assay on HEL and with Mo7e was Active. For the same molecule, in [7], the outcome was inactive.
Take `O=c1[nH]/c(=C\c2c[nH]c3ccccc23)c(=O)[nH]/c1=C\c1c[nH]c2ccccc12`: the GI50 was 55 µM in [1]; 97.7 µM in assay [2]; 64.6 µM in assay [5]; 70.8 µM in [9]; 64.6 µM in [10]. The concentration for half-maximal inhibition (IC50) in [6] and in [8] was greater than 117 µM each time. For the same molecule, the result in the assay on B1647, in the assay with HEL and in the assay on Mo7e was Active. For the same molecule, in assay [7], the result was inactive.
For the molecule `O=C1Nc2ccc(Cl)cc2/C1=C\c1cccc(/C=C2/C(=O)Nc3ccc(Cl)cc32)n1`, the GI50 in assay [1] was 0.692 µM; in assay [11] it was 0.933 µM; in [2] it was 1.74 µM; in assay [3], 1.26 µM; in assay [4] it was 0.661 µM; in assay [5] it was 0.891 µM. Moreover, the 50% growth inhibitory concentration (GI50) was 1.51 µM in [13], 1.26 µM in assay [9] and 1.12 µM in [10]. In addition, the CC50 in [1] was 7.94 µM; in assay [11] (setting [21]), 15.1 µM; in assay [2] (setting [21]) it was 20 µM; in [3] (setting [21]) it was 17.8 µM; in assay [4], 47.9 µM; in assay [5], 14.8 µM. Moreover, the values for the CC50 in assay [13] (setting [21]), in assay [9] and in assay [10] (setting [21]) were 24.5 µM, 7.59 µM and 22.9 µM, respectively. In addition, the TGI in [1] is 1.91 µM; in [11] it was 2.57 µM; in [2] it was 4.37 µM; in assay [3], 4.17 µM; in assay [4], 4.9 µM; in [5], 2.75 µM. Besides, the TGI in assay [13] was 6.61 µM; in assay [9], 2.95 µM; in assay [10] it was 4.17 µM. Moreover, the IC50 (as a rule, the concentration that inhibits the measured activity by half) in [12] was 3 µM; with HL-60, 3 µM; in [6], greater than 117 µM; in assay [8] it was greater than 117 µM. The outcome in the assay with B1647, with HEL and in the assay with Mo7e was Active.
Consider `O=C1Nc2ccc(C(=O)O)cc2/C1=C\c1cccc(/C=C2/C(=O)Nc3ccc(C(=O)O)cc32)n1`, for which the results for the concentration for 50% growth inhibition (GI50) in assay [4] and in assay [5] were 6.17 µM and 72.4 µM, respectively. The CC50 in assay [4] is 34.7 µM. The values for the TGI in assay [4] and in assay [5] were 21.4 µM and 87.1 µM, respectively. Moreover, the half-inhibitory concentration (IC50) in assay [6] and in [8] was greater than 117 µM in each case. Also, the outcome with B1647, with HEL and in the assay with Mo7e was Active. Also, the result in assay [7] was inactive.
With `CN(C)c1ccc2c(c1)/C(=C\c1cccc(/C=C3/C(=O)Nc4ccc(N(C)C)cc43)n1)C(=O)N2`, the GI50 in assay [1] was 4.37 µM; in assay [11] it was 6.76 µM; in assay [2], 5.25 µM; in assay [3] it was 7.59 µM; in assay [4], 2.34 µM; in assay [5] it was 4.37 µM. The GI50 in assay [13] was 3.55 µM; in assay [9], 8.71 µM; in [10], 6.03 µM. The CC50 is 60.3 µM in [1] and 89.1 µM in [5]. For the same molecule, the TGI in [1] is 30.2 µM; in assay [11], 38.9 µM; in [2] it was 43.7 µM; in [4], 9.55 µM; in assay [5], 44.7 µM; in [13], 29.5 µM. Further, the TGI in assay [10] was 69.2 µM. In addition, the 50% inhibitory concentration (IC50) in [6] and in assay [8] was greater than 117 µM in each case. Further, the outcome with B1647, in the assay on HEL and with Mo7e was Active. Further, the result in [7] was inactive.
In the case of `CC(C)C[C@@H](C=O)NC(=O)[C@H](CC(C)C)NC(=O)[C@H](CC(C)C)NC(=O)OCc1ccccc1` [MG-132] (Cbz-Leu-Leu-Leu-aldehyde), the fold change (FC) in the assay with MCF7 [14] was greater than 10. Moreover, the outcome in the assay on MCF7 [15] was Active. Moreover, the outcome with MCF7 [16] was inactive. Further, the values for the 50% inhibitory concentration (IC50) in the assay with MCF7 [17] and in the assay on MDA-MB-231 were 0.3 µM and 0.25 µM, respectively.
As to `O=C1Nc2ccc(O)cc2/C1=C\c1cccc(/C=C2/C(=O)Nc3ccc(O)cc32)n1`, the GI50 in assay [1] was 83.2 µM; in assay [11], 38.9 µM; in assay [2], 33.9 µM; in assay [3], 83.2 µM; in [4] it was 17.4 µM; in assay [5] it was 40.7 µM. Moreover, the GI50 in assay [13] is 20 µM; in [9], 34.7 µM; in assay [10], 40.7 µM. Further, the IC50 was 40 µM in assay [18]; greater than 117 µM in [6]; 40 µM in [19]; greater than 117 µM in assay [8]; 40 µM in [20]. Also, the CC50 in assay [4] is 93.3 µM; in assay [9] it was 95.5 µM. The TGI in assay [4] was 55 µM; in assay [9], 69.2 µM; in [10], 85.1 µM. Besides, the outcome in the assay with B1647, with HEL and in the assay with Mo7e was Active.
In the case of `CN1C(=O)/C(=C/c2cccc(/C=C3/C(=O)N(C)c4ccccc43)n2)c2ccccc21`, the GI50 in [1] was 4.9 µM; in assay [11] it was 10 µM; in assay [2] it was 12 µM; in assay [3] it was 10 µM; in assay [4] it was 3.09 µM; in [5], 7.59 µM. Besides, the GI50 in [13] is 13.5 µM; in assay [9], 10 µM; in assay [10], 8.91 µM. For the same molecule, the CC50 in assay [1] is 43.7 µM; in assay [5], 50.1 µM; in assay [9], 46.8 µM. Further, the TGI is 22.4 µM in assay [1]; 28.2 µM in assay [11]; 30.2 µM in assay [2]; 29.5 µM in assay [3]; 29.5 µM in [5]; 23.4 µM in [9]. The TGI in assay [10] was 33.1 µM. Moreover, the IC50 in [6] and in assay [8] was greater than 117 µM throughout. Moreover, the result with B1647, with HEL and with Mo7e was Active. In addition, the result in assay [7] was inactive.
